Measured values published in ChEMBL document CHEMBL3739331, “Synthesis and Bioactivities of Kanamycin B-Derived Cationic Amphiphiles” (J Med Chem, 2015).
Values after ≈ are worked out from the molar mass of the structure shown. Active and inactive are the calls of the source. No cut-off for these calls is given here.

Assays:
Candida albicans [1] = test: Antifungal activity against azole-resistant Candida albicans ATCC 64124 assessed as cell membrane permeabilization at twice the MIC after 1 hr by propidium iodide-staining based fluorescence microscopic analysis (reference value: <2%); type: functional
Candida albicans [2] = test: Antifungal activity against azole-resistant Candida albicans ATCC 64124 after 48 hrs in presence of posaconazole by checkerboard microdilution assay; type: functional; conditions: ATCC 64124, 48 h
Procedure, shortened: (§1)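 Checkerboard combinations of the aminoglycoside amphiphile with posaconazole against yeast strains, run in duplicate. Each agent's MIC is taken alone and in combination. The fractional inhibitory concentration index (FICI) is calculated to classify the interaction.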

[3] = Hemolytic activity against mouse RBC at 125 ug/ml after 60 mins; type: ADME, cell-based, Erythrocyte; conditions: red blood cells, read-out: Activity
[4] = Activity of AAC(3)-4 (unknown origin) assessed as compound acetylation activity by Ellman's method
Candida albicans [5] = test: Antifungal activity against azole-resistant Candida albicans ATCC 90819 after 48 hrs by microbroth dilution method; type: functional; conditions: ATCC 90819, 48 h
Procedure, shortened: (§2)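 Yeast MIC by broth microdilution, run in duplicate. The aminoglycoside compounds are read as MIC-0 (complete inhibition). Azoles are read as MIC-2 (50% inhibition).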

Candida albicans [6] = test: Antifungal activity against azole-resistant Candida albicans ATCC 64124 after 48 hrs by microbroth dilution method; type: functional; conditions: ATCC 64124, 48 h; procedure, shortened: as §2
Candida albicans [7] = test: Antifungal activity against azole-resistant Candida albicans MYA-1003 after 48 hrs in presence of posaconazole by checkerboard microdilution assay; type: functional; conditions: MYA-1003, 48 h; procedure, shortened: as §1
Candida albicans [8] = test: Antifungal activity against azole-resistant Candida albicans ATCC 90819 after 48 hrs in presence of posaconazole by checkerboard microdilution assay; type: functional; conditions: ATCC 90819, 48 h; procedure, shortened: as §1
Bacillus subtilis = test: Antibacterial activity against Bacillus subtilis 168 by microdilution method; type: functional; conditions: subsp. subtilis str. 168
Procedure, shortened: (§3)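 Broth microdilution MIC against the named bacterial strain, reported in μg/mL; each determination run at least in duplicate.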

Pseudomonas aeruginosa = test: Antibacterial activity against Pseudomonas aeruginosa ATCC 27853 by microdilution method; type: functional; procedure, shortened: as §3
Enterococcus = test: Antibacterial activity against vancomycin-resistant Enterococcus by microdilution method; type: functional
Procedure, shortened: (§4)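 Broth microdilution MIC, in μg/mL, against a panel of Gram-positive and Gram-negative strains. Run at least in duplicate.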

A549 = test: Cytotoxicity against human A549 cells after 24 hrs by resazurin assay; type: cell-based; conditions: Homo sapiens, A549, 24 h
Candida albicans [9] = test: Antifungal activity against azole-resistant Candida albicans MYA-1003 after 48 hrs by microbroth dilution method; type: functional; conditions: MYA-1003, 48 h; procedure, shortened: as §2
Enterobacter cloacae = test: Antibacterial activity against Enterobacter cloacae ATCC 13047 by microdilution method; type: functional; procedure, shortened: as §3
Candida albicans [10] = test: Antifungal activity against azole-resistant Candida albicans ATCC 64124 assessed as cell death after 24 hrs by time-kill assay; type: functional, organism-based
Procedure, shortened: (§5)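 Time-kill assay on C. albicans ATCC 64124 cultures exposed to test compound at 1/2 MIC, MIC and higher concentrations. Amphotericin B at 1 μg/mL and a no-drug culture serve as controls. CFU are counted at intervals over 24 h.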

[11] = Activity of AAC(6')-1e/APH(2'')-1a (unknown origin) assessed as compound acetylation activity by Ellman's method
[12] = tested on: Staphylococcus epidermidis; test: Antibacterial activity against Staphylococcus epidermidis ATCC 12228 by microdilution method; type: functional; procedure, shortened: as §3
Salmonella enterica = test: Antibacterial activity against Salmonella enterica ATCC 14028 by microdilution method; type: functional; procedure, shortened: as §3
Klebsiella pneumoniae = test: Antibacterial activity against Klebsiella pneumoniae ATCC 27736 by microdilution method; type: functional; procedure, shortened: as §3
Staphylococcus aureus [13] = test: Antibacterial activity against methicillin-resistant Staphylococcus aureus by microdilution method; type: functional; procedure, shortened: as §4
Candida albicans [14] = test: Antifungal activity against azole-resistant Candida albicans ATCC 64124 at MIC measured after 6 hrs by time-kill assay; type: functional; procedure, shortened: as §5
[15] = tested on: Mycobacterium tuberculosis; test: Activity of Mycobacterium tuberculosis Eis assessed as compound acetylation activity by Ellman's method
[16] = tested on: Mycobacterium tuberculosis; test: Activity of Mycobacterium tuberculosis AAC(2')-1c assessed as compound acetylation activity by Ellman's method
Candida albicans [17] = test: Antifungal activity against azole-resistant Candida albicans ATCC 64124 assessed as cell membrane permeabilization at 1 times MIC after 1 hr by propidium iodide-staining based fluorescence microscopic analysis (reference value: <2%); type: functional
Candida albicans [18] = test: Antifungal activity against azole-resistant Candida albicans MYA-1237 after 48 hrs in presence of posaconazole by checkerboard microdilution assay; type: functional; conditions: MYA-1237, 48 h; procedure, shortened: as §1
Escherichia coli = test: Antibacterial activity against Escherichia coli MC1061 by microdilution method; type: functional; procedure, shortened: as §4
Serratia marcescens = test: Activity of Serratia marcescens AAC(6')-2d assessed as compound acetylation activity by Ellman's method
[19] = tested on: Bacillus subtilis subsp. subtilis str. 168; test: Activity of Bacillus subtilis 168 APH(2'')-1a assessed as compound phosphorylation activity by Ellman's method
Candida albicans [20] = test: Antifungal activity against azole-resistant Candida albicans ATCC 10231 after 48 hrs in presence of posaconazole by checkerboard microdilution assay; type: functional; conditions: ATCC 10231, 48 h; procedure, shortened: as §1
Candida albicans [21] = test: Antifungal activity against azole-susceptible Candida albicans ATCC MYA-2876 after 48 hrs by microbroth dilution method; type: functional; conditions: ATCC MYA-2876, 48 h; procedure, shortened: as §2
[22] = Cytotoxicity against human BEAS2B cells after 24 hrs by resazurin assay; type: cell-based, BEAS-2B; conditions: Homo sapiens, BEAS-2B
Candida albicans [23] = test: Antifungal activity against azole-resistant Candida albicans MYA-1237 after 48 hrs by microbroth dilution method; type: functional; conditions: MYA-1237, 48 h; procedure, shortened: as §2
Aspergillus nidulans = test: Antifungal activity against Aspergillus nidulans ATCC 38163 after 48 hrs by microbroth dilution method; type: functional; conditions: ATCC 38163, 48 h
Procedure, shortened: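 Filamentous fungus MIC by broth microdilution, run in duplicate. All compounds are read as MIC-0 (complete inhibition).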

Staphylococcus aureus [24] = test: Antibacterial activity against Staphylococcus aureus NRS22 (USA 600) by microdilution method; type: functional; procedure, shortened: as §3
Acinetobacter baumannii = test: Antibacterial activity against Acinetobacter baumannii ATCC 19606 by microdilution method; type: functional; procedure, shortened: as §3
Candida albicans [25] = test: Antifungal activity against azole-susceptible Candida albicans ATCC MYA-2310 after 48 hrs by microbroth dilution method; type: functional; conditions: ATCC MYA-2310, 48 h; procedure, shortened: as §2
Staphylococcus aureus [26] = test: Antibacterial activity against Staphylococcus aureus NRS385 (USA 300) by microdilution method; type: functional; procedure, shortened: as §4
Candida albicans [27] = test: Antifungal activity against azole-susceptible Candida albicans ATCC MYA-2876 after 48 hrs in presence of posaconazole by checkerboard microdilution assay; type: functional; conditions: ATCC MYA-2876, 48 h; procedure, shortened: as §1
Candida albicans [28] = test: Antifungal activity against azole-susceptible Candida albicans ATCC MYA-2310 after 48 hrs in presence of posaconazole by checkerboard microdilution assay; type: functional; conditions: ATCC MYA-2310, 48 h; procedure, shortened: as §1
Candida albicans [29] = test: Antifungal activity against azole-resistant Candida albicans ATCC 64124 at sub-MIC measured over 24 hrs by time-kill assay; type: functional, organism-based; procedure, shortened: as §5
Candida albicans [30] = test: Antifungal activity against azole-resistant Candida albicans ATCC 10231 after 48 hrs by microbroth dilution method; type: functional; conditions: ATCC 10231, 48 h; procedure, shortened: as §2

Question: With CCCCCCCCCCCCSC[C@@H]1O[C@@H](O[C@@H]2[C@@H](O)[C@H](O[C@@H]3O[C@@H](CN)[C@H](O)[C@@H](O)[C@@H]3N)[C@@H](N)C[C@H]2N)[C@@H](O)[C@H](N)[C@H]1O (stereo in doubt) as the compound, how does the Activity (Candida albicans [1]) read?
Answer: 44%

Question: And the MIC (Candida albicans [2])?
Answer: 2 µg/mL

Question: And the hemolysis at 1 h, 125 ug/ml [3]?
Answer: 40%

Question: What about the Activity [4] of the same compound?
Answer: inactive

Question: And the MIC (Candida albicans [5])?
Answer: 31.2 µg/mL (≈ 46.7 µM)

Question: And the MIC (Candida albicans [6])?
Answer: 31.2 µg/mL (≈ 46.7 µM)

Question: What about the MIC (Candida albicans [7]) of the same compound?
Answer: 2 µg/mL

Question: And the MIC (Candida albicans [8])?
Answer: 4 µg/mL

Question: And the MIC (Bacillus subtilis)?
Answer: > 128 µg/mL

Question: And the MIC (Pseudomonas aeruginosa)?
Answer: 32 µg/mL (≈ 47.9 µM)

Question: What about the MIC (Enterococcus) of the same compound?
Answer: 16 µg/mL (≈ 24 µM)

Question: And the IC50 (A549)?
Answer: > 62.5 µg/mL

Question: What about the MIC (Candida albicans [9]) of the same compound?
Answer: 31.2 µg/mL (≈ 46.7 µM)

Question: What about the MIC (Enterobacter cloacae) of the same compound?
Answer: > 128 µg/mL

Question: And the Activity (Candida albicans [10])?
Answer: Active

Question: What about the Activity [11] of the same compound?
Answer: inactive

Question: What about the MIC [12] of the same compound?
Answer: > 128 µg/mL

Question: What about the MIC (Salmonella enterica) of the same compound?
Answer: > 128 µg/mL

Question: What about the MIC (Klebsiella pneumoniae) of the same compound?
Answer: > 128 µg/mL

Question: And the MIC (Staphylococcus aureus [13])?
Answer: 32 µg/mL (≈ 47.9 µM)

Question: What about the LCK (Candida albicans [14]) of the same compound?
Answer: >=2

Question: What about the Activity [15] of the same compound?
Answer: inactive

Question: And the Activity [16]?
Answer: inactive

Question: And the Activity (Candida albicans [17])?
Answer: 90%

Question: And the MIC (Candida albicans [18])?
Answer: 2 µg/mL

Question: What about the MIC (Escherichia coli) of the same compound?
Answer: > 128 µg/mL

Question: And the Activity (Serratia marcescens)?
Answer: inactive

Question: And the Activity [19]?
Answer: inactive

Question: And the MIC (Candida albicans [20])?
Answer: 8 µg/mL

Question: And the MIC (Candida albicans [21])?
Answer: 31.2 µg/mL (≈ 46.7 µM)

Question: What about the IC50 [22] of the same compound?
Answer: > 125 µg/mL

Question: What about the MIC (Candida albicans [23]) of the same compound?
Answer: 31.2 µg/mL (≈ 46.7 µM)

Question: What about the MIC (Aspergillus nidulans) of the same compound?
Answer: ≤ 1.95 µg/mL

Question: What about the MIC (Staphylococcus aureus [24]) of the same compound?
Answer: 16 µg/mL (≈ 24 µM)

Question: And the MIC (Acinetobacter baumannii)?
Answer: > 128 µg/mL

Question: What about the MIC (Candida albicans [25]) of the same compound?
Answer: 7.8 µg/mL (≈ 11.7 µM)

Question: And the MIC (Staphylococcus aureus [26])?
Answer: 16 µg/mL (≈ 24 µM)

Question: What about the MIC (Candida albicans [27]) of the same compound?
Answer: 2 µg/mL

Question: What about the MIC (Candida albicans [28]) of the same compound?
Answer: 1 µg/mL

Question: What about the Activity (Candida albicans [29]) of the same compound?
Answer: Active

Question: What about the MIC (Candida albicans [30]) of the same compound?
Answer: 31.2 µg/mL (≈ 46.7 µM)
